# A selection: hits, their analogues and other compounds. The true share with any hit is near 27%.
# CYP2C9 activ: increases human cytochrome P450 2C9 activity. P11712. recombinant CYP2C9, luciferin-H conversion, luminescence; active compounds read high; factor 1 = untreated enzyme, 0 = blocked. activation factor at 5 µM. actives 1.4% (n = 96,000). AID 1024;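 active = activation factor of 2 or more for CYP2C9 at a 5 µM dose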;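 also: 0 = sulfaphenazole-blocked wells and 1 = vehicle-only wells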
# Rev-RRE block: inhibitors of HIV-1 Rev-RRE RNA interaction | P05866 | Rev peptide-RRE RNA binding, FRET | inhibition, % at 8 µM | actives 0.79% (n = 97,000);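 active = inhibition above the screen-wide mean plus 3 SD, cut at about 35% in these data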;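 also: 0% = median DMSO wells and 100% = median Neomycin B control wells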
# Target sequence (P05866 whole entry, looked up): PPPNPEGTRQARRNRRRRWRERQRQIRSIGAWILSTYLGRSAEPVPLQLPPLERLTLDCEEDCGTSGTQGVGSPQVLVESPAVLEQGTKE
#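 Assay system: Labelled RRE RNA duplex and labelled Rev peptide | Times: 5 min preincubation and 15 min binding, 25 °C | Detection: FRET, ex 480 nm, em 540 and 671 nm | Evaluation: % inhibition of FRET ratio versus controls | Benchmarks: DMSO wells as 0% and neomycin B wells as 100% inhibition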
# CYP2C9 inhib: blocks human cytochrome P450 2C9; CYP2C9 Supersomes, luciferin-H conversion, luminescence; inhibition, % at 5 µM; actives 20% (n = 96,000);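 active = blocking of liver enzyme CYP2C9 beyond about 50% at 5 µM, limit read from the data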
# Cav32 inh: inhibitors of human Cav3.2 T-type calcium channel; Cav3.2-expressing cells, Fluo-4 calcium fluorescence FDSS; active compounds read low; B-score at 10 µM; actives 4% (n = 100,000); AID 449739;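 active = single-dose well whose peak fluorescence ratio is a statistical outlier from its plate by either plate-standardised score or position-corrected B-score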
# CYP2C19 act: activators of human cytochrome P450 2C19; activation factor at 5 µM; recombinant CYP2C19, luciferin-H EGE luminescence; active compounds read high; 0 = fully inhibited enzyme, 1 = untreated enzyme; AID 1025; 96,000 tested, under 10 active;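 active = activation factor of at least 2 at 5 µM in the primary screen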;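 also: 0 = wells with 2.5 mM tranylcypromine and 1 = vehicle-only wells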
# Target sequence (P33261 whole entry, looked up): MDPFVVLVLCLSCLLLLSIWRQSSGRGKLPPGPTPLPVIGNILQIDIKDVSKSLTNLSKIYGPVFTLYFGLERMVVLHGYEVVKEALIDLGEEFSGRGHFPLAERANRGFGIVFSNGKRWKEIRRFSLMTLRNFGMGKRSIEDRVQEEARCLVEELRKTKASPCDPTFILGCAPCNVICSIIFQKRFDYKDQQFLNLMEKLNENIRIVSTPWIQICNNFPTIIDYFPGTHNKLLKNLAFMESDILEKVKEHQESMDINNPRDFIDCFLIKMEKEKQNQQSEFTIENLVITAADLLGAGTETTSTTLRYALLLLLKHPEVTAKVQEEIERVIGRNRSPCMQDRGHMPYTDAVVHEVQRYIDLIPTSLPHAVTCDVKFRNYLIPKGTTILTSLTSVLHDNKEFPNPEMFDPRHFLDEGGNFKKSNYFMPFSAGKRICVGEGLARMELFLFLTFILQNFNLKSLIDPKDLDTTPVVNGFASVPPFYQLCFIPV
# CYP2C19 inhib: inhibitors of human CYP2C19; P33261; CYP2C19 Supersomes, luciferin-H EGE luminescence, 30 min; inhibition, % at 5 µM; actives 21% (n = 96,000); AID 778;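 active = CYP2C19 inhibition above a set limit at 5 µM in the primary screen, cut at about 50% in these data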;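 also: plate controls were negative control wells for no effect and 2.5 mM tranylcypromine positive control for full effect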
# An asterisk follows results filed as active; x = no result shown.
SMILES,CYP2C9 activ,Rev-RRE block,CYP2C9 inhib,Cav32 inh,CYP2C19 act,CYP2C19 inhib
COc1ccc(OC)c(S(=O)(=O)N2Cc3ccccc3CC2C(=O)O)c1 (configuration not stated),0.9,10,8,-0.072,0.9,12
C=CCOc1nc(N2CCCC2)nc(N2CCCC2)n1,1,1,-1,-0.15,1,0
COc1cc(CNCc2ccccn2)ccc1OCc1c(Cl)cccc1Cl,0.8,2,20,-1.5,0.3,69*
O=C1CC(NCc2ccccc2F)C(=O)N1c1ccccc1 (configuration not stated),0.8,9,20,0.31,0.3,72*
COC(=O)c1ccc(CSc2nc3ccccc3c(=O)n2-c2ccc(OC)c(OC)c2)o1,0,-2,96*,-1.2,0.1,94*
COc1ccc(-c2nn(-c3ccccc3)cc2/C=N/N2C(=O)CSC2=S)cc1,0.7,7,30,-2.3,0.9,8
O=C(CCn1nc(-c2ccc(Cl)cc2)ccc1=O)N1CCN(c2ccccn2)CC1,0.6,1,36,x,0.7,32
CCOc1ccc(CC(=O)NNC(=S)Nc2ccccc2)cc1Br,0.3,6,72*,-7.4*,0.5,53*
CC1(C)CC(=O)C2=C(C1)Oc1ncn(CCCn3ccnc3)c(=N)c1C2c1ccccc1 (configuration not stated),0.1,5,90*,-2,0.2,79*
Cc1cc(NC(=O)CSc2nc(-c3ccco3)cc(C(F)(F)F)n2)no1,x,11,x,-2,x,x
O=C(Cn1c(SCC(=O)N2CCc3ccccc32)nc2ccccc21)NC1CCCC1,x,11,x,-0.5,x,x
Cc1ccccc1C(=O)NNc1ccc([N+](=O)[O-])cc1,1,5,0,-0.77,0.9,15
O=C(Cc1cccs1)NCc1ccc(F)cc1,1.1,7,-10,0.09,0.8,22
O=Nc1c2nc3ccccc3n(O)c-2c2ccccc12,0.8,14,17,-0.58,0.9,14
CC(C)CCOCc1nc2sc3c(c2c(=O)[nH]1)CCC(C)C3 (configuration not stated),0.3,10,72*,0.044,0.5,54*
CCOC(=O)c1ccccc1NC(=O)c1cc(S(=O)(=O)N2CCOCC2)ccc1F,0.4,7,59*,1.2,0.5,45
COc1ccc(OC)c(NC(=O)CSc2nnc(Cn3c(=O)sc4ccccc43)n2C)c1,x,x,x,0.3,x,x
CCOC(=O)c1cnc(-n2nc(C)cc2C)nc1NCCc1ccccc1,0.1,5,92*,-4.1*,0.2,83*
O=S(=O)(NCCc1ccccc1)c1cccc(S(=O)(=O)N2CCOCC2)c1,0.4,7,61*,-0.014,0.1,89*
Cc1ccc2nsnc2c1S(=O)(=O)N(Cc1cc2cccc(C)c2[nH]c1=O)CC1CCCO1 (configuration not stated),0.2,8,78*,-0.3,0.9,7
Nc1ncnc2nc(SCc3ccccc3)[nH]c12,0.6,8,42,0.071,0.3,70*
CCOC(=O)Cc1csc(NC(=O)Cc2cccs2)n1,0.5,2,46,1.4,0.8,22
FC(F)C(F)(F)C(F)(F)C(F)(F)c1cc(-c2ccccc2)n[nH]1,0.2,x,76*,-1.8,0.1,85*
CCOC(=O)c1c(NC(=O)CSc2nnc(C)s2)sc2c1CCCCC2,0.4,8,55*,-3.9,0.7,28
O=C(CN1CCCc2ccccc21)NCc1ccc2c(c1)OCO2,0.7,x,30,-0.16,0,99*
SMILES,CYP2C9 activ,Rev-RRE block,CYP2C9 inhib,Cav32 inh,CYP2C19 act,CYP2C19 inhib
COC(=O)c1ccc(-c2cc(C(=O)O)c3cc4c(cc3n2)OCCO4)cc1,1,4,0,-0.015,0.9,15
Cc1cccc(-n2cnc(C(=O)NC3CCCCCC3)c2)n1,1.5,4,-54,0.5,0.7,26
Cc1noc(C)c1S(=O)(=O)N1CCCCC1,0.7,4,32,0.6,0.9,12
O=C1c2ccccc2C(=O)N1Cc1ccc2c(c1)OCO2,1.4,11,-39,0.018,0.5,54*
O=S(=O)(NCCc1ccncc1)c1ccc(Br)cc1,0,1,98*,0.27,0,100*
CCCc1cc(=O)[nH]c(SCC(=O)CSc2nc(CCC)cc(=O)[nH]2)n1,0.3,x,70*,1,0.9,11
O=C1C(Cl)=C(N2CCOCC2)C(=O)N1CCc1ccccc1,1,4,2,-0.37,0.1,88*
COC(=O)c1ccccc1NC(=O)CSc1nnc(-c2ccoc2C)n1C,0.7,0,32,1.2,0.3,74*
COc1ccc(-c2nnc(SCC#CCO)o2)cc1OC,0.9,-2,6,0.47,0.8,16
CC1CN(c2nc3c(c(=O)n(Cc4ccc(Cl)cc4)c(=O)n3C)n2C)CC(C)O1 (configuration not stated),0.9,9,14,-0.8,0.9,13
O=C(CSc1nc2ccccc2s1)Nc1nccs1,0.8,-1,19,-1.5,0.5,53*
O=C(CCCn1c(=O)c2ccccc2n(Cc2ccccc2)c1=O)NCc1ccco1,0.7,2,33,0.031,0.1,90*
N#CC1=C(N2CCCCC2)c2cc3c(n2C1=O)CCCC3,0.5,16,46,-0.93,0.5,45
Cn1c2c(c(=O)n(C)c1=O)C1(C(=O)Nc3ccccc31)C(C#N)=C(N)O2 (configuration not stated),0.9,5,13,-0.45,1,0
Cc1ccc(C(=O)CCNc2ccc(F)c(Cl)c2)o1,0.9,x,12,-1.1,0.3,66*
O=C(Cn1c(=O)oc2cc(S(=O)(=O)N3CCOCC3)ccc21)N1CCc2ccccc2C1,0.9,2,6,0.64,1.1,-14
COc1ccc(Cl)cc1-c1n[nH]c(=S)n1C1CCCCC1,0.9,-4,14,-5*,0.2,80*
O=c1c(Cl)c(NCCCO)cnn1-c1nc2ccccc2[nH]1,1,5,5,3.1*,0.5,46
CCOC(=O)C(C#N)(Cc1cc(OC)cc(OC)c1)Cc1cc(OC)cc(OC)c1,x,x,x,-2.2,x,x
CCn1c(SCC(=O)NNC(=O)c2ccc(C)cc2)nnc1-c1ccncc1,x,3,x,1,x,x
CCc1ccc(-c2cc(C(=O)Nn3cnnc3)c3ccccc3n2)cc1,0,-3,99*,0.66,0.2,83*
CCN1C(=O)CSc2ccc(C(=O)NCc3ccc(OC)cc3)cc21,0.1,6,86*,-0.84,0.2,80*
CCOC(=O)c1sc(NC(=O)CSc2ccccn2)c(C#N)c1C,1.1,11,-8,-0.77,1.1,-12
COc1ccc(CCn2c(C)cc(C(=O)CSc3nnc(N)s3)c2C)cc1,x,-2,x,x,x,x
